Drawing on ChEMBL document CHEMBL1158474, “Focus on the controversial activation of human iNKT cells by 4-deoxy analogue of KRN7000” (J Med Chem, 2009), this text covers Activity and EC50 for 1 molecule.

Active and inactive are the calls of the source.

The test system of assay [1] is Mus musculus. Briefly: Regulation of immune response in C57BL/6J mouse assessed as induction of NKT cell cytokine response-related IL2 secretion at 10 to 1000 ug/kg, ip after 2 hrs by ELISA. The assay is classed as functional, organism-based. (ELISA stands for enzyme-linked immunosorbent assay.)
Assay [2] concerns Mus musculus. In words: Regulation of immune response in C57BL/6J mouse assessed as induction of NKT cell cytokine response-related IFN-gamma secretion at 10 to 1000 ug/kg, ip after 14 hrs by ELISA. The assay is classed as functional, organism-based.
Assay [3] deals with iNKT. Briefly: Effect on immune response in human iNKT cells stimulated by antigen-presenting CD1d-transfected human HeLa cells assessed as induction of IL4 release by ELISA. The class given is functional, cell-based. The method, boiled down:
(§1)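 A human Vα24 iNKT cell line was stimulated for 6 h by CD1d-transfected HeLa cells loaded overnight with increasing glycolipid concentrations. Before loading, the glycolipid was solubilized in DMSO for a couple of hours at 37 °C. Supernatant TNF-α was measured by a cellular assay, and IFN-γ and IL-4 by ELISA. Triplicates were run, and one representative of three experiments is shown. EC50 values were given as mean ± SD.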

Assay [4] relates to iNKT. Briefly: Effect on immune response in human iNKT cells stimulated by antigen-presenting CD1d-transfected human HeLa cells assessed as induction of TNFalpha release by MTT assay. The class given is functional, cell-based. The gist of the method: as §1
(Tetrazolium assays rely on reduction of a dye to a coloured formazan, in cell work by metabolically active cells.)

In assay [5] the test system is Mus musculus. In words: Regulation of immune response in C57BL/6J mouse assessed as induction of NKT cell cytokine response-related IL4 secretion at 100 ug/kg, ip after 4 hrs by ELISA. The class given is functional, organism-based. The method, boiled down:
(§2)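 Mice were given glycolipid ip at 10, 50, 100 or 1000 μg/kg. Cytokine release kinetics (TNF-α, IL-4, IFN-γ) were followed over time after injection, with sampling that included 4 h and 18 h. Groups were compared statistically (P < 0.05 threshold).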

Assay [6] relates to Mus musculus. Briefly: Regulation of immune response in C57BL/6J mouse assessed as induction of NKT cell cytokine response-related IFN-gamma secretion at 10 to 1000 ug/kg, ip after 2 hrs by ELISA. The assay is classed as functional, organism-based.
The test system of assay [7] is Mus musculus. In words: Regulation of immune response in C57BL/6J mouse assessed as induction of NKT cell cytokine response-related TNFalpha secretion at 100 ug/kg, ip after 4 hrs by ELISA. The class given is functional, organism-based. The gist of the method:
as §2

Assay [8] has as its system Mus musculus. In words: Regulation of immune response in C57BL/6J mouse assessed as induction of NKT cell cytokine response-related IL2 secretion at 10 to 1000 ug/kg, ip after 14 hrs by ELISA. The class given is functional, organism-based.
The test system of assay [9] is iNKT. In words: Effect on immune response in human iNKT cells stimulated by antigen-presenting CD1d-transfected human HeLa cells assessed as induction of IFN-gamma release by ELISA. The class given is functional, cell-based. The method, boiled down: as §1
In assay [10] the test system is Mus musculus. In words: Regulation of immune response in C57BL/6J mouse assessed as induction of NKT cell cytokine response-related IFN-gamma secretion at 100 ug/kg, ip after 18 hrs by ELISA. The class given is functional, organism-based. The gist of the method:
as §2

As to `CCCCCCCCCCCCCCCCCCCCCCCCCC(=O)N[C@@H](CO[C@H]1O[C@H](CO)[C@H](O)[C@H](O)[C@H]1O)C(O)[C@H](O)CCCCCCCCCCCCCC` (single isomer, unassigned) [RGI-7000], the result in the assay with Mus musculus [1], in the assay with Mus musculus [2], in the assay on iNKT [3], in the assay with Mus musculus [5], with Mus musculus [6] and in the assay on Mus musculus [7] was Active. Moreover, the result in the assay with Mus musculus [8], in the assay on iNKT [9] and with Mus musculus [10] was Active. Moreover, the EC50 – broadly, the concentration giving half of the maximal effect – in the assay on iNKT [4] is 5 nM.
